From ChEMBL document CHEMBL4350976, “Sequence modification of heptapeptide selected by phage display as homing device for HT-29 colon cancer cells to improve the anti-tumour activity of drug delivery systems” (Eur J Med Chem, 2019)
Where a SMILES comes first, the peptide text is derived from it. The star is where a group is joined. X1 = COc1cccc2c1C(=O)c1c(O)c3c(c(O)c1C2=O)C[C@@](O)(/C(C)=N/OCC(=O)*)C[C@@H]3O[C@H]1C[C@H](N)[C@H](O)[C@H](C)O1

Experiments:
[1] = Drug metabolism in rat liver lysosomes homogenate assessed as increase in Dau = Aoa-Leu-OH metabolite formation at 0.05 ug/ul after 1 hr by LC-MS analysis; assay type: ADME, subcellular, Lysosome; settings: tissue homogenate
Method in brief: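 Conjugates and rat liver lysosomal homogenate were each used at 0.05 µg/µL. Samples were taken at 0, 1, 3, 6 and 24 h. Metabolites were identified by LC-MS on a C18 column with a formic acid/acetonitrile gradient.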

[2] = tested on: U-87 MG; experiment: Cytostatic activity against human U87 cells preincubated for 24 hrs under serum free condition followed by compound washout and further incubation for 48 hrs in presence of serum by MTT assay; assay type: functional, cell-based, U-87MG ATCC
Method in brief: (§1)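 Cells were grown at 37 °C in 5% CO2 in medium with 10% heat-inactivated FBS (20% for OVCAR-3) plus penicillin/streptomycin. The medium was RPMI-1640 for most lines, DMEM for U-87 MG and MRC-5, and IMDM for PE/CA-PJ lines. Seeding was 3×10^3–10×10^3 cells per well. Cells had 24 h compound exposure, a wash, and 48 h further culture. Read-out was MTT, normalized to untreated cells and fitted by nonlinear regression for IC50.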

[3] = tested on: MDA-MB-231; experiment: Cytostatic activity against human MDA-MB-231 cells preincubated for 24 hrs under serum free condition followed by compound washout and further incubation for 48 hrs in presence of serum by MTT assay; assay type: functional, cell-based; method in brief: as §1
[4] = tested on: HCT-116; experiment: Cytostatic activity against human HCT116 cells preincubated for 24 hrs under serum free condition followed by compound washout and further incubation for 48 hrs in presence of serum by MTT assay; assay type: functional, cell-based; method in brief: as §1
[5] = tested on: HT-29; experiment: Cytostatic activity against human HT-29 cells preincubated for 24 hrs under serum free condition followed by compound washout and further incubation for 48 hrs in presence of serum by MTT assay; assay type: functional, cell-based
Method in brief: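 HT-29 cells were exposed to the compound for 24 h, washed, and kept a further 48 h. Viability was read by MTT. Absorbances were normalized to untreated controls and fitted by nonlinear regression to dose-response curves to give IC50.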

[6] = tested on: CT26.WT; experiment: Cytostatic activity against mouse CT26.WT cells preincubated for 24 hrs under serum free condition followed by compound washout and further incubation for 48 hrs in presence of serum by MTT assay; assay type: functional, cell-based; method in brief: as §1
[7] = Cytostatic activity against human M24 cells preincubated for 24 hrs under serum free condition followed by compound washout and further incubation for 48 hrs in presence of serum by MTT assay; assay type: functional, cell-based; method in brief: as §1
[8] = Cytostatic activity against human PE/CA-PJ15 cells preincubated for 24 hrs under serum free condition followed by compound washout and further incubation for 48 hrs in presence of serum by MTT assay; assay type: functional, cell-based; method in brief: as §1
[9] = tested on: HCT-116; experiment: Potency index, ratio of compound IC50 to Daunomycin IC50 for human HCT116 cells preincubated for 24 hrs under serum free condition followed by compound washout and further incubation for 48 hrs in presence of serum by MTT assay; assay type: functional
[10] = Drug uptake in lysosome of human HT-29 cells assessed as increase in fluorescence at 50 uM after 30 mins by LysoTracker deep red staining based confocal microscopic analysis; assay type: ADME, subcellular; settings: ht-29, 0.5 h
Method in brief: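 HT-29 cells were exposed to 50 µM conjugate for 30 min before imaging. Lysosomes were stained with LysoTracker Deep Red and mitochondria with MitoTracker Deep Red. Confocal imaging detected Dau at 550–600 nm.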

[11] = tested on: HT-29; experiment: Cytotoxicity against human HT-29 cells assessed as reduction in cell viability by measuring decrease in fluorescence intensity at 100 uM incubated for 3 hrs by flow cytometry; assay type: cell-based; settings: ht-29, 3 h
[12] = tested on: HT-29; experiment: Potency index, ratio of compound IC50 to Daunomycin IC50 for human HT-29 cells preincubated for 24 hrs under serum free condition followed by compound washout and further incubation for 48 hrs in presence of serum by MTT assay; assay type: functional
[13] = tested on: NCI-H1650; experiment: Potency index, ratio of compound IC50 to Daunomycin IC50 for human NCI-H1650 cells preincubated for 24 hrs under serum free condition followed by compound washout and further incubation for 48 hrs in presence of serum by MTT assay; assay type: functional
[14] = tested on: NCI-H1975; experiment: Potency index, ratio of compound IC50 to Daunomycin IC50 for human NCI-H1975 cells preincubated for 24 hrs under serum free condition followed by compound washout and further incubation for 48 hrs in presence of serum by MTT assay; assay type: functional
[15] = tested on: A2058; experiment: Potency index, ratio of compound IC50 to Daunomycin IC50 for human A2058 cells preincubated for 24 hrs under serum free condition followed by compound washout and further incubation for 48 hrs in presence of serum by MTT assay; assay type: functional
[16] = tested on: B16; experiment: Potency index, ratio of compound IC50 to Daunomycin IC50 for mouse B16 cells preincubated for 24 hrs under serum free condition followed by compound washout and further incubation for 48 hrs in presence of serum by MTT assay; assay type: functional
[17] = Potency index, ratio of compound IC50 to Daunomycin IC50 for human PE/CA-PJ15 cells preincubated for 24 hrs under serum free condition followed by compound washout and further incubation for 48 hrs in presence of serum by MTT assay; assay type: functional
[18] = tested on: OVCAR-3; experiment: Potency index, ratio of compound IC50 to Daunomycin IC50 for human OVCAR3 cells preincubated for 24 hrs under serum free condition followed by compound washout and further incubation for 48 hrs in presence of serum by MTT assay; assay type: functional
[19] = tested on: HT-29; experiment: Antitumor activity against human HT-29 cells xenografted in SCID mouse assessed as tumor growth inhibition by measuring decrease in tumor weight at 38.3 mg/kg, ip administered thrice in first week and twice in second week (on days 13, 16, 20, 23 and 27) starting from 13 days post inoculation measured at day 30 post inoculation relative to control; assay type: functional; settings: HT-29, ip
Method in brief: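 Orthotopic HT-29 tumours in female SCID mice aged 6–8 weeks (22–27 g), 8 per group. Conjugates were given i.p. in water for injection at 10 mg/kg Dau content on days 13, 16, 20, 23 and 27. The study ended on day 30. Tumours were weighed against solvent controls, and livers were weighed as a toxicity read-out.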

[20] = Retention time of the compound using 0.1% TFA in water and 0.1% TFA in acetonitrile-water (80:20 v/v) as eluents by RP-HPLC analysis; assay type: physicochemical
Method in brief: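 Analytical RP-HPLC. Eluent A was 0.1% TFA in water and eluent B was 0.1% TFA in acetonitrile-water (80:20, v/v). Gradient: 0% B held to 5 min, then to 90% B at 50 min. Flow 1 mL/min, detection at 220 nm. The column was a Phenomenex Aeris Peptide XB-C18 (250×4.6 mm, 3.6 μm) or a Nucleosil C18 (5 μm, 100 Å, 250×4.6 mm), depending on the conjugate series.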

[21] = tested on: HT-29; experiment: Antitumor activity against human HT-29 cells xenografted in SCID mouse assessed as decrease in number of Ki-67 positive cells measured as proliferation index at 38.3 mg/kg, ip administered thrice in first week (on days 13, 16, 20, 23 and 27) and twice in second week starting from 13 days post inoculation measured at day 30 post inoculation by KI-67-staining based light microscopic analysis (reference value: 100%); assay type: functional; parameters: scale not given: the % may be the effect or the level left
Method in brief: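 Tumours from the SCID HT-29 orthotopic study were formalin-fixed and paraffin-embedded, cut at 2 µm, and given citrate pH 6 retrieval at 98 °C for 40 min. They were stained with anti-human Ki-67 (1:40, 1 h RT), then a biotinylated link, HRP polymer and AEC. Ki-67+ cells were counted in 5 fields per tumour at 40× magnification. The proliferation index is the % positive cells.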

[22] = Drug uptake in human HT-29 cells incubated for 3 hrs by flow cytometry; assay type: ADME, cell-based; settings: ht-29, 3 h
Method in brief: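 HT-29 cells were exposed to 100 µM conjugate for 3 h. Flow cytometry recorded the percentage of Dau-positive cells and the mean fluorescence intensity, in duplicate.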

## COc1cccc2c1C(=O)c1c(O)c3c(c(O)c1C2=O)C[C@@](O)(/C(C)=N/OCC(=O)N[C@@H](CC(C)C)C(=O)N[C@@H](CCCNC(=N)N)C(=O)N[C@@H](CCCNC(=N)N)C(=O)N[C@@H](Cc1ccc(O)cc1)C(=O)N[C@H](C(=O)N[C@@H](Cc1cnc[nH]1)C(=O)N[C@@H](CC(C)C)C(=O)N[C@@H](Cc1ccccc1)C(=O)N[C@@H](Cc1ccc(O)cc1)C(=O)N[C@@H](C)C(=O)N[C@H](C(N)=O)[C@@H](C)O)C(C)C)C[C@@H]3O[C@H]1C[C@H](N)[C@H](O)[C@H](C)O1 (X1-LRRYVHLFYAT-NH2)
[1]
  Drug metabolism: Metabolite_Detected
[2]
  IC50: 6.6 µM
[3]
  IC50: 4.6 µM
[4]
  IC50: 7.2 µM
[5]
  IC50: 6.5 to 11.6 µM
[6]
  IC50: 8.3 µM
[7]
  IC50: 5.8 µM
[8]
  IC50: 7.4 µM
[9]
  Ratio IC50: 57
[10]
  Drug uptake: Active
[11]
  Activity: Toxic
[12]
  Ratio IC50: 57.1
[13]
  Ratio IC50: 60.1
[14]
  Ratio IC50: 279.9
[15]
  Ratio IC50: 104.5
[16]
  Ratio IC50: 335.4
[17]
  Ratio IC50: 277.3
[18]
  Ratio IC50: 24
[19]
  inhibition in vivo at 38.3 mg/kg: 89%
[20]
  Retention time: 31.2 to 33.2 min
[21]
  Activity: 58%
[22]
  Drug uptake: Dose-dependent effect
